Tests used:
[1] = molecular target: Histone deacetylase 2 (Homo sapiens, UniProt Q92769); test: Inhibition of HDAC2
[2] = molecular target: Cytochrome P450 2D6 (Homo sapiens, UniProt P10635); test: Inhibition of CYP2D6; assay type: ADME
[3] = molecular target: T1, NAD-dependent protein deacetylase sirtuin-2 (Homo sapiens, UniProt Q8IXJ6); test: Inhibition of human recombinant SIRT2 using Fluor de Lys-SIRT as substrate incubated for 60 mins prior to substrate addition measured after 60 mins by fluorimetric analysis
T1 sequence (Q8IXJ6 whole entry): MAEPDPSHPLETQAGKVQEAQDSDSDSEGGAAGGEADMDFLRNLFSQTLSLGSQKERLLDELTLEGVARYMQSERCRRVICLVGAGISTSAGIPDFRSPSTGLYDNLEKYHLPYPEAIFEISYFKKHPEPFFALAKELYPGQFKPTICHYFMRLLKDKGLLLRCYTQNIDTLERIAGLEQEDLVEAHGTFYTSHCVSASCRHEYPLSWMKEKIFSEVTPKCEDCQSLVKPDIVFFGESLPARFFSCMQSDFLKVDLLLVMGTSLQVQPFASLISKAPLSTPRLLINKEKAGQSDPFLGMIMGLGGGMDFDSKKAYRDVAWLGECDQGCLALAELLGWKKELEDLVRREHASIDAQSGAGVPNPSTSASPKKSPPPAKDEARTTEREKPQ
In short: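 Human recombinant SIRT2 preincubated with 1 mM NAD⁺ and serial compound dilutions for 60 min at 37 °C, then 25 μM Fluor de Lys-SIRT substrate added. Reaction stopped at 60 min with Developer II containing nicotinamide. Fluorescence read 45 min later at ex 360/em 460 nm. % inhibition taken against control wells. IC₅₀ obtained by regression of log[Inh] vs logit % inhibition; means of ≥3 experiments.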

[4] = Metabolic stability in human liver microsomes assessed as compound remaining at 0.5 mg after 15 mins; assay type: ADME, Microsome; settings: read-out: Stability
[5] = molecular target: T2, NAD-dependent protein deacetylase sirtuin-3, mitochondrial (Homo sapiens, UniProt Q9NTG7); test: Inhibition of human recombinant SIRT3 using Fluor de Lys-SIRT as substrate incubated for 60 mins prior to substrate addition measured after 60 mins by fluorimetric analysis
T2 sequence (Q9NTG7 whole entry): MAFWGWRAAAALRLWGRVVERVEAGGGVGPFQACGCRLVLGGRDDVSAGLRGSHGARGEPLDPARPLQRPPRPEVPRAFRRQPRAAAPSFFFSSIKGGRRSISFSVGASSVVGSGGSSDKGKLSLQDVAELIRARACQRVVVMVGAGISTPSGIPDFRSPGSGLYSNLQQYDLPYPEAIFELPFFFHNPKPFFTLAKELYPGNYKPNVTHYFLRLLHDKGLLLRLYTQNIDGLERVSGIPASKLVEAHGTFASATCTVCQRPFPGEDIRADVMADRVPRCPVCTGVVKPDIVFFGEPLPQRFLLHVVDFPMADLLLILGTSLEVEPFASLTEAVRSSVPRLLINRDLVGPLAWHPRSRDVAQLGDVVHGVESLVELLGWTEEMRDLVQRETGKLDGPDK

[6] = molecular target: T3, NAD-dependent protein deacetylase sirtuin-1 (Homo sapiens, UniProt Q96EB6); test: Inhibition of human recombinant SIRT1 using Fluor de Lys-SIRT as substrate incubated for 60 mins prior to substrate addition measured after 60 mins by fluorimetric analysis
T3 sequence (Q96EB6 whole entry): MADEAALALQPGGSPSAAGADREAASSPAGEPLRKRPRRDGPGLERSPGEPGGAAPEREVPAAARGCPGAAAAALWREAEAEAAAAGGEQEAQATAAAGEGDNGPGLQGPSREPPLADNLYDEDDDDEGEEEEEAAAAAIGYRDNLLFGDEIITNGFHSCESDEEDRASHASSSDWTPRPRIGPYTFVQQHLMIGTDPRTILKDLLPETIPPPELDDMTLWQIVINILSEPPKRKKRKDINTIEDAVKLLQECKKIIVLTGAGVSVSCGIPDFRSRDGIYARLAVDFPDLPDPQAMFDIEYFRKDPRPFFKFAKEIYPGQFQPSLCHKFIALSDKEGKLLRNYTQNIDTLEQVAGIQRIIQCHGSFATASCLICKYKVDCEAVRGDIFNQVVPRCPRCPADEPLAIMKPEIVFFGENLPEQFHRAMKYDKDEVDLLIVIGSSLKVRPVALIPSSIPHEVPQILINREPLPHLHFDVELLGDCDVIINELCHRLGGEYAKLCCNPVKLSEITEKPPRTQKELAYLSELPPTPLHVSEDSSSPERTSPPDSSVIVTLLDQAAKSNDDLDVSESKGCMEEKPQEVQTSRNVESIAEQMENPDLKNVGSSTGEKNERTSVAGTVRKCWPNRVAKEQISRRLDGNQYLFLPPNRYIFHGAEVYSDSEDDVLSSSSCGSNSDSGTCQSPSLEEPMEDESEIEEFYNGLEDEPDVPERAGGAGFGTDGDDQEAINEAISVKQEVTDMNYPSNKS
In short: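 Human recombinant SIRT1 run the same way: 60 min at 37 °C with 1 mM NAD⁺ and serial compound dilutions, then 25 μM Fluor de Lys-SIRT substrate for 60 min. Stopped with nicotinamide-containing Developer II and read 45 min later at ex 360/em 460 nm. IC₅₀ from logit regression of % inhibition vs control; means of ≥3 experiments.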

[7] = molecular target: Histone deacetylase 3 (Homo sapiens, UniProt O15379); test: Inhibition of HDAC3
Histone deacetylase 3, sequence (O15379 whole entry): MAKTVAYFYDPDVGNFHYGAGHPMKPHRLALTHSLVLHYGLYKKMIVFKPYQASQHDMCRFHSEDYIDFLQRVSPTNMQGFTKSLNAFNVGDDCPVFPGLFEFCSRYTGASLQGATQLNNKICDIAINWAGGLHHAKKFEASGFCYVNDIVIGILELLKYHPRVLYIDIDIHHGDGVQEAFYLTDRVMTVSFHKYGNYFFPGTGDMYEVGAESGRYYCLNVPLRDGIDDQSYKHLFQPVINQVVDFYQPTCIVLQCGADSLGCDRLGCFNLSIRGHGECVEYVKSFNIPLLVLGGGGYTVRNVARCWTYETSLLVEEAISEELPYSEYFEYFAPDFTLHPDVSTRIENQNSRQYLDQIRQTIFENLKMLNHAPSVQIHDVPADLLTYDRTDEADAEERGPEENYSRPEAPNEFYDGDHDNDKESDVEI

[8] = molecular target: Cytochrome P450 3A4 (Homo sapiens, UniProt P08684); test: Inhibition of CYP3A4; assay type: ADME
Cytochrome P450 3A4, sequence (P08684 whole entry): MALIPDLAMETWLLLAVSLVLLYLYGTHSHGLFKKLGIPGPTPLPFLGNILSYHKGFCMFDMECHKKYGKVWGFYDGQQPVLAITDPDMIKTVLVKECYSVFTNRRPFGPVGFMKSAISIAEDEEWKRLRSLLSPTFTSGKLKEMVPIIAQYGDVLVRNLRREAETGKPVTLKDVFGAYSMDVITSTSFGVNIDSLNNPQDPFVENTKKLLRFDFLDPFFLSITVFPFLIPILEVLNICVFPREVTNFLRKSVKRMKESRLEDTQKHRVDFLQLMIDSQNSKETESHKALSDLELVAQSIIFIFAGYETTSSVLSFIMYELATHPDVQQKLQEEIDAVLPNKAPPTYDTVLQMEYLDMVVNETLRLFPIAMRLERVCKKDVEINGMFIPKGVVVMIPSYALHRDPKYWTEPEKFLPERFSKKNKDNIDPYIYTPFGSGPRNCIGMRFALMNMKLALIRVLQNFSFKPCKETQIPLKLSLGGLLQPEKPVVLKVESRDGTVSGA

[9] = molecular target: T4, Histone deacetylase 8 (Homo sapiens, UniProt Q9BY41); test: Inhibition of HDAC8
T4 sequence (Q9BY41 whole entry): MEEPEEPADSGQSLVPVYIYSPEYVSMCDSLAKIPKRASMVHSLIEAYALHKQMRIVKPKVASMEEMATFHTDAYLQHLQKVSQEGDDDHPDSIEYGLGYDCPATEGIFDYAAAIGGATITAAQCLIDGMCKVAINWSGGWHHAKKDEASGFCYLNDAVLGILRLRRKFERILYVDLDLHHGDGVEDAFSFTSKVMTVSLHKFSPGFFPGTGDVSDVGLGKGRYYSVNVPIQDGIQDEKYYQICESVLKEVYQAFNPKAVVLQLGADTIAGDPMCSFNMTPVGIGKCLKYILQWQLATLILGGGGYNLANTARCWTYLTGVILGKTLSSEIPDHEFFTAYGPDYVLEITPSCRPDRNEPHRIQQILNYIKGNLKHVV

[10] = molecular target: Histone deacetylase 4 (Homo sapiens, UniProt P56524); test: Inhibition of HDAC4
Histone deacetylase 4, sequence (P56524 whole entry): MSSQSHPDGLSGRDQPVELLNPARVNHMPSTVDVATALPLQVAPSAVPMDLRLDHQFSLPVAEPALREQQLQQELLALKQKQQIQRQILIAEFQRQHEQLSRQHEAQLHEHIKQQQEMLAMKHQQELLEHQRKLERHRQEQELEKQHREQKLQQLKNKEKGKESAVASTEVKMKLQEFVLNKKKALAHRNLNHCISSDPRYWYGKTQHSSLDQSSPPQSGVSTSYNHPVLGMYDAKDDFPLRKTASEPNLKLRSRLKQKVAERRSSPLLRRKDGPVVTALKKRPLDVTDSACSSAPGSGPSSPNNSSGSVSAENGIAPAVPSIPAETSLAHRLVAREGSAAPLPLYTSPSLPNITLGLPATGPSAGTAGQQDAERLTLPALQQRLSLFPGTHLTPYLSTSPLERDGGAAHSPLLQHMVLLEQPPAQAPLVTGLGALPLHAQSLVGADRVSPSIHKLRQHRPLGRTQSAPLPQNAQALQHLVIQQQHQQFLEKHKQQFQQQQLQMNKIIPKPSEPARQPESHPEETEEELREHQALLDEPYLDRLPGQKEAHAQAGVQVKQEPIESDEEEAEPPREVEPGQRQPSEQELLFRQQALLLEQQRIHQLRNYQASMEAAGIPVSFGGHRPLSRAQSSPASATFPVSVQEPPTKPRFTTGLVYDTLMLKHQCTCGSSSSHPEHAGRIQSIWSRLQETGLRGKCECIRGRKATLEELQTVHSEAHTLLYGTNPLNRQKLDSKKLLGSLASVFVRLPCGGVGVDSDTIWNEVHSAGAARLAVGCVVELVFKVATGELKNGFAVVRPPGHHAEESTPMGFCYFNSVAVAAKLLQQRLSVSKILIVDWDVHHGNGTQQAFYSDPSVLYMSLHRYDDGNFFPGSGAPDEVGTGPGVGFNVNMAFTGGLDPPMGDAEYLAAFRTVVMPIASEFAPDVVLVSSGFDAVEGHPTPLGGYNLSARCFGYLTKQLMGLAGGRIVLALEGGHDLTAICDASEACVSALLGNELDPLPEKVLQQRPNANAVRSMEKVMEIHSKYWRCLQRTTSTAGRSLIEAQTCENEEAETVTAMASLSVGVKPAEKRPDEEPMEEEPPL

[11] = molecular target: Histone deacetylase 9 (Homo sapiens, UniProt Q9UKV0); test: Inhibition of HDAC9
Histone deacetylase 9, sequence (Q9UKV0 whole entry): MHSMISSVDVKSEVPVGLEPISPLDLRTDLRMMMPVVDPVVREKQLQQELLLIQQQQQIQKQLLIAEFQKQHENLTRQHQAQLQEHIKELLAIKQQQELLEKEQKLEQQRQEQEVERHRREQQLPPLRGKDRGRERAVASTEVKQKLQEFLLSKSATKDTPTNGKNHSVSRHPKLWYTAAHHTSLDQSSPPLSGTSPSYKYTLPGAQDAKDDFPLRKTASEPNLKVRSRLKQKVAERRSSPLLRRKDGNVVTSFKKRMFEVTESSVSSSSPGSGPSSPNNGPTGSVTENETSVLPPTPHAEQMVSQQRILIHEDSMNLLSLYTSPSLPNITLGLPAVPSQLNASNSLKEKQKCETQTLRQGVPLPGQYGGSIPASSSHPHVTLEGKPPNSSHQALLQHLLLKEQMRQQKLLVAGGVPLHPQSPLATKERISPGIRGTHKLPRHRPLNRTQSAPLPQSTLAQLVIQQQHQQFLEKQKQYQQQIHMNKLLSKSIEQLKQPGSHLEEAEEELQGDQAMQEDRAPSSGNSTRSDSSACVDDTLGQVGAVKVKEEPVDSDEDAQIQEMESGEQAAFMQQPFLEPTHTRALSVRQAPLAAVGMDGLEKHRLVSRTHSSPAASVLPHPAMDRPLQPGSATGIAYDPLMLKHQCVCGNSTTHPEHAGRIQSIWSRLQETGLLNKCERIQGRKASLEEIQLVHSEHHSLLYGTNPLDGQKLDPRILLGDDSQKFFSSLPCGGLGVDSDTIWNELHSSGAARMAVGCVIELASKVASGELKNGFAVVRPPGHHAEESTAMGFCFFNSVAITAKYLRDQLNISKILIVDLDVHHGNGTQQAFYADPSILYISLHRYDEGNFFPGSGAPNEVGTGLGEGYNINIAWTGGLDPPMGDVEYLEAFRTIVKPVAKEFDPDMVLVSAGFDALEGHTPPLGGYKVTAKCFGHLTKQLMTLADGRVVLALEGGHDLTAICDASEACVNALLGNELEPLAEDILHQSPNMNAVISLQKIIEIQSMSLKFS

[12] = molecular target: T5, NAD-dependent protein deacetylase sirtuin-2 (Homo sapiens) (UniProt Q8IXJ6); test: Binding affinity to recombinant SIRT2 by surface plasmon resonance assay
T5 sequence (whole entry): T1 sequence (Q8IXJ6 whole entry)

Histone deacetylase 2, sequence (Q92769 whole entry): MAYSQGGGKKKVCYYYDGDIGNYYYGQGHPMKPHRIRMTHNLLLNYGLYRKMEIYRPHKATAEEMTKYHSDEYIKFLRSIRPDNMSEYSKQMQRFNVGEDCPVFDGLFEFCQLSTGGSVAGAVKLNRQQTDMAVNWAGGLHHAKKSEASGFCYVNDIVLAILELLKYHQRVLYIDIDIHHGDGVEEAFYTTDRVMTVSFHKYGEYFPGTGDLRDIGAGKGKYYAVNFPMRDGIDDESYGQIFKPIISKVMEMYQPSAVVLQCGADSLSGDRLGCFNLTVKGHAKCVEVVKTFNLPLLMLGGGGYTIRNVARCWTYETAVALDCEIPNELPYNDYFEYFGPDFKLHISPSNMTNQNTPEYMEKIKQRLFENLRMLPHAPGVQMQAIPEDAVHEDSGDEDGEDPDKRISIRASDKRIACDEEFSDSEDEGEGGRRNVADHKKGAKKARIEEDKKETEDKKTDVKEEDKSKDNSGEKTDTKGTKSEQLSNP
Cytochrome P450 2D6, sequence (P10635 whole entry): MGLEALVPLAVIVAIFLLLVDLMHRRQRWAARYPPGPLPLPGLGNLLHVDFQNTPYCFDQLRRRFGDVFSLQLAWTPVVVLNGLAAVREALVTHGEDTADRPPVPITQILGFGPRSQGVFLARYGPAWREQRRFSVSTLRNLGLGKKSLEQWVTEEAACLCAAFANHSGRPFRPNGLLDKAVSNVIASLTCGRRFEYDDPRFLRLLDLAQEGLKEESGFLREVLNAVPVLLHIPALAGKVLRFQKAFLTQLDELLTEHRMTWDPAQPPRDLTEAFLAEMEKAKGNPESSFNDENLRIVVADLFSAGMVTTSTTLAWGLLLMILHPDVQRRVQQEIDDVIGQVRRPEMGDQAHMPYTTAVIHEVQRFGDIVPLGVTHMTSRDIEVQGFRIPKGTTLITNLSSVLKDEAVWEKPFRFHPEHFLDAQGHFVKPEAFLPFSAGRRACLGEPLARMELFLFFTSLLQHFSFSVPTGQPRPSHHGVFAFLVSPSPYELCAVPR

IC50 [1]: > 30 µM | IC50 [2]: > 10 µM | IC50 [3]: 1 µM | remaining at 0.25 h [4]: 64% | IC50 [5]: > 300 µM | IC50 [6]: > 100 µM | IC50 [7]: > 30 µM | IC50 [8]: > 10 µM | IC50 [9]: > 30 µM | IC50 [10]: > 30 µM | IC50 [11]: > 30 µM | Activity [12]: Dose-dependent effect
Compound: NC(=O)c1ccccc1Nc1cccc(OCCc2ccccc2)c1

Source: ChEMBL document CHEMBL2150931, “Design, synthesis, and biological activity of a novel series of human sirtuin-2-selective inhibitors” (J Med Chem, 2012)
